Tests used:
Heart [1] = assay: Biodistribution in CD1 mouse heart at 300 kBq, iv after 30 mins by gamma counting; assay type: ADME, organism-based; conditions: in vivo, 0.5 h
Procedure, shortened: (§1)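 Female CD-1 mice received the 18F tracer iv at 300 kBq in 0.9% NaCl containing 5% ethanol; 3–6 animals per time point (5, 30, 60, 120 min p.i.). Animals anaesthetized, blood and urine collected, killed by cervical luxation, organs dissected and weighed, counted in calibrated gamma counter. %ID/g = tissue counts / initial dose counts / tissue weight; mean with SD.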

Urinary bladder [2] = assay: Biodistribution in CD1 mouse bladder at 300 kBq, iv after 30 mins by gamma counting; assay type: ADME, organism-based; conditions: in vivo, 0.5 h
Procedure, shortened: (§2)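 Female CD-1 mice received [18F]1 (300 kBq) i.v.; 3–6 animals per time point anesthetized at 5, 30, 60 or 120 min p.i., blood and urine collected, animals euthanized by cervical dislocation, organs dissected and weighed. Radioactivity counted in a calibrated gamma counter; % ID/g = tissue counts / initial dose counts / tissue weight; means with SD.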

[3] = Biodistribution in CD1 mouse intestinal content at 300 kBq, iv after 30 mins by gamma counting; assay type: ADME, organism-based, Intestine; conditions: in vivo, 0.5 h; procedure, shortened: as §1
Blood = assay: Biodistribution in CD1 mouse blood at 300 kBq, iv after 60 mins by gamma counting; assay type: ADME, organism-based; conditions: in vivo, 1 h; procedure, shortened: as §2
[4] = Biodistribution in CD1 mouse intestinal content at 300 kBq, iv after 120 mins by gamma counting; assay type: ADME, organism-based, Intestine; conditions: in vivo, 2 h; procedure, shortened: as §1
Lung [5] = assay: Biodistribution in CD1 mouse lung at 300 kBq, iv after 30 mins by gamma counting; assay type: ADME, organism-based; conditions: in vivo, 0.5 h; procedure, shortened: as §1
Lung [6] = assay: Biodistribution in CD1 mouse lung at 300 kBq, iv after 60 mins by gamma counting; assay type: ADME, organism-based; conditions: in vivo, 1 h; procedure, shortened: as §1
Mus musculus [7] = assay: Biodistribution in CD1 mouse gonads at 300 kBq, iv after 30 mins by gamma counting; assay type: ADME, organism-based, Gonad; conditions: in vivo, 0.5 h; procedure, shortened: as §2
Mus musculus [8] = assay: Biodistribution in CD1 mouse fat at 300 kBq, iv after 5 mins by gamma counting; assay type: ADME, organism-based, Adipose tissue; conditions: in vivo; procedure, shortened: as §2
Muscle tissue [9] = assay: Biodistribution in CD1 mouse muscle at 300 kBq, iv after 30 mins by gamma counting; assay type: ADME, organism-based; conditions: in vivo, 0.5 h; procedure, shortened: as §1
Heart [10] = assay: Biodistribution in CD1 mouse heart at 300 kBq, iv after 5 mins by gamma counting; assay type: ADME, organism-based; conditions: in vivo; procedure, shortened: as §1
Mus musculus [11] = assay: Biodistribution in CD1 mouse facial nucleus in brain saggital section at 24 MBq, iv at 45 mins by autoradiography; assay type: ADME, organism-based; conditions: in vivo, 0.75 h
Procedure, shortened: (§3)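 Female CD-1 mouse given [18F]1 (24 MBq) i.v. and sacrificed at 45 min. Brain hemispheres frozen in isopentane (−35 °C), cut into 12 µm sagittal cryosections, thaw-mounted, air-dried and exposed to 18F-sensitive storage phosphor screens. Anterior olfactory bulb served as nontarget region for target-to-nontarget ratios.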

Mus musculus [12] = assay: Biodistribution in CD1 mouse small intestine at 300 kBq, iv after 120 mins by gamma counting; assay type: ADME, organism-based; conditions: in vivo, 2 h; procedure, shortened: as §1
Lung [13] = assay: Biodistribution in CD1 mouse lung at 300 kBq, iv after 120 mins by gamma counting; assay type: ADME, organism-based; conditions: in vivo, 2 h; procedure, shortened: as §1
Femur [14] = assay: Biodistribution in CD1 mouse femur at 300 kBq, iv after 60 mins by gamma counting; assay type: ADME, organism-based; conditions: in vivo, 1 h; procedure, shortened: as §2
Cerebellum [15] = assay: Biodistribution in CD1 mouse cerebellum at 300 kBq, iv after 60 mins by gamma counting; assay type: ADME, organism-based; conditions: in vivo, 1 h; procedure, shortened: as §2
Spleen [16] = assay: Biodistribution in CD1 mouse spleen at 300 kBq, iv after 120 mins by gamma counting; assay type: ADME, organism-based; conditions: in vivo, 2 h; procedure, shortened: as §1
Spleen [17] = assay: Biodistribution in CD1 mouse spleen at 300 kBq, iv after 5 mins by gamma counting; assay type: ADME, organism-based; conditions: in vivo; procedure, shortened: as §1
Mus musculus [18] = assay: Biodistribution in CD1 mouse fat at 300 kBq, iv after 30 mins by gamma counting; assay type: ADME, organism-based, Adipose tissue; conditions: in vivo, 0.5 h; procedure, shortened: as §2
[19] = Chemical stability of the compound in 0.9% NaCl solution at pH 7.2 assessed as compound remaining after 2 hrs by radio-HPLC/TLC analysis; assay type: physicochemical; conditions: read-out: Stability
Procedure, shortened: (§4)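 Radiotracer incubated 120 min at 40 °C in 0.9% NaCl (pH 7.2), phosphate-saline (0.1 M sodium phosphate, 0.15 M NaCl, pH 7.2) or 0.01 M TRIS–HCl (pH 7.4 at 21 °C). Aliquots were taken at set times and analysed by radio-TLC on silica and by gradient radio-HPLC on RP-18 (MeCN/20 mM ammonium acetate, 254 nm), giving % unchanged tracer; n = 2.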

Kidney = assay: Biodistribution in CD1 mouse kidney at 300 kBq, iv after 120 mins by gamma counting; assay type: ADME, organism-based; conditions: in vivo, 2 h; procedure, shortened: as §1
Muscle tissue [20] = assay: Biodistribution in CD1 mouse muscle at 300 kBq, iv after 120 mins by gamma counting; assay type: ADME, organism-based; conditions: in vivo, 2 h; procedure, shortened: as §1
Femur [21] = assay: Biodistribution in CD1 mouse femur at 300 kBq, iv after 30 mins by gamma counting; assay type: ADME, organism-based; conditions: in vivo, 0.5 h; procedure, shortened: as §2
Mus musculus [22] = assay: Biodistribution in CD1 mouse adrenals at 300 kBq, iv after 5 mins by gamma counting; assay type: ADME, organism-based, Adrenal gland; conditions: in vivo; procedure, shortened: as §2
Femur [23] = assay: Biodistribution in CD1 mouse flushed femur at 300 kBq, iv after 60 mins by gamma counting; assay type: ADME, organism-based; conditions: in vivo, 1 h; procedure, shortened: as §2
Spleen [24] = assay: Biodistribution in CD1 mouse spleen at 300 kBq, iv after 60 mins by gamma counting; assay type: ADME, organism-based; conditions: in vivo, 1 h; procedure, shortened: as §1
Heart [25] = assay: Biodistribution in CD1 mouse heart at 300 kBq, iv after 60 mins by gamma counting; assay type: ADME, organism-based; conditions: in vivo, 1 h; procedure, shortened: as §1
Femur [26] = assay: Biodistribution in CD1 mouse femur at 300 kBq, iv after 120 mins by gamma counting; assay type: ADME, organism-based; conditions: in vivo, 2 h; procedure, shortened: as §2
Mus musculus [27] = assay: Biodistribution in CD1 mouse thymus at 300 kBq, iv after 30 mins by gamma counting; assay type: ADME, organism-based; conditions: in vivo, 0.5 h; procedure, shortened: as §1
[28] = Metabolic stability in CD1 mouse brain homogenates assessed as compound remaining at 191 MBq, iv after 30 mins by radio-HPLC/TLC analysis; assay type: ADME, organism-based; conditions: brain homogenate, read-out: Stability
Procedure, shortened: (§5)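 Female CD-1 mice were injected with the radiotracer via the tail vein and killed at 30 or 60 min p.i. Whole brains (n = 2 per time) were homogenised in 50 mM TRIS–HCl pH 7.4 at 4 °C and extracted twice with ice-cold acetonitrile. Concentrated extracts were analysed by radio-HPLC and radio-TLC to give % parent versus radiometabolites.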

[29] = Biodistribution in CD1 mouse intestinal content at 300 kBq, iv after 5 mins by gamma counting; assay type: ADME, organism-based, Intestine; conditions: in vivo; procedure, shortened: as §1
[30] = Chemical stability of the compound in phosphate-saline solution at pH 7.2 assessed as compound remaining after 2 hrs by radio-HPLC/TLC analysis; assay type: physicochemical; conditions: read-out: Stability; procedure, shortened: as §4
Brain = assay: Drug metabolism in CD1 mouse brain homogenates assessed as radiometabolites at 191 MBq, iv after 30 mins by radio-HPLC/TLC analysis; assay type: ADME, organism-based; conditions: in vivo, 0.5 h; procedure, shortened: as §5
Mus musculus [31] = assay: Biodistribution in CD1 mouse small intestine at 300 kBq, iv after 60 mins by gamma counting; assay type: ADME, organism-based; conditions: in vivo, 1 h; procedure, shortened: as §1
Femur [32] = assay: Biodistribution in CD1 mouse femur at 300 kBq, iv after 5 mins by gamma counting; assay type: ADME, organism-based; conditions: in vivo; procedure, shortened: as §2
Cerebellum [33] = assay: Biodistribution in CD1 mouse cerebellum in brain saggital section at 24 MBq, iv at 45 mins by autoradiography; assay type: ADME, organism-based; conditions: in vivo, 0.75 h; procedure, shortened: as §3
Urinary bladder [34] = assay: Biodistribution in CD1 mouse bladder at 300 kBq, iv after 60 mins by gamma counting; assay type: ADME, organism-based; conditions: in vivo, 1 h; procedure, shortened: as §2

## [18F]CC1OC2(CCN(Cc3ccccc3)CC2)c2ccccc21 (configuration not stated)
Heart [1]
  Drug uptake: 4.57 % ID/g
Urinary bladder [2]
  Drug uptake: 3.86 % ID/g
[3]
  Drug uptake: 0.4 % ID/g
Blood
  Drug uptake: 0.16 % ID/g
[4]
  Drug uptake: 1.96 % ID/g
Lung [5]
  Drug uptake: 8.3 % ID/g
Lung [6]
  Drug uptake: 8.32 % ID/g
Mus musculus [7]
  Drug uptake: 4.75 % ID/g
Mus musculus [8]
  Drug uptake: 1.12 % ID/g
Muscle tissue [9]
  Drug uptake: 1.67 % ID/g
Heart [10]
  Drug uptake: 7.33 % ID/g
Mus musculus [11]
  Drug uptake: Active
Mus musculus [12]
  Drug uptake: 25.9 % ID/g
Lung [13]
  Drug uptake: 6.82 % ID/g
Femur [14]
  Drug uptake: 1.75 % ID/g
Cerebellum [15]
  Drug uptake: 4.27 % ID/g
Spleen [16]
  Drug uptake: 4.84 % ID/g
Spleen [17]
  Drug uptake: 6.23 % ID/g
Mus musculus [18]
  Drug uptake: 1.82 % ID/g
[19]
  remaining at 2 h: 96.9%
Kidney
  Drug uptake: 5.6 % ID/g
Muscle tissue [20]
  Drug uptake: 1.16 % ID/g
Femur [21]
  Drug uptake: 4.34 % ID/g
Mus musculus [22]
  Drug uptake: 13.29 % ID/g
Femur [23]
  Drug uptake: 1.18 % ID/g
Spleen [24]
  Drug uptake: 5.3 % ID/g
Heart [25]
  Drug uptake: 2.96 % ID/g
Femur [26]
  Drug uptake: 1.92 % ID/g
Mus musculus [27]
  Drug uptake: 4.83 % ID/g
[28]
  remaining at 0.5 h: 90%
[29]
  Drug uptake: 0.39 % ID/g
[30]
  remaining at 2 h: 96.5%
Brain
  Drug metabolism: Active
Mus musculus [31]
  Drug uptake: 23.46 % ID/g
Femur [32]
  Drug uptake: 2.32 % ID/g
Cerebellum [33]
  Drug uptake: Active
Urinary bladder [34]
  Drug uptake: 1.42 % ID/g

Reference: ChEMBL document CHEMBL1938297, “Synthesis, radiofluorination and pharmacological evaluation of a fluoromethyl spirocyclic PET tracer for central σ1 receptors and comparison with fluoroalkyl homologs” (Bioorg Med Chem, 2012)
